From ChEMBL document CHEMBL1147097, “Trioxaquines are new antimalarial agents active on all erythrocytic forms, including gametocytes” (Antimicrob Agents Chemother, 2007) come the findings set out here.

For assay [1], the system named is Plasmodium falciparum. Kind of assay: Antimalarial activity against chloroquine-resistant Plasmodium falciparum FcM29. It is filed as functional, organism-based. In a few lines: (§1)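 Asexual P. falciparum grown in culture at 37°C under 5% CO2 and exposed to drug dilutions for 48 h. Growth inhibition measured by radioactive micromethod. IC50 read graphically from concentration vs % growth inhibition; mean of at least three independent experiments.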

Assay [2] concerns Plasmodium falciparum. Kind of assay: Antimalarial activity against chloroquine-resistant Plasmodium falciparum FcB1. It is filed as functional, organism-based. An outline of the steps: as §1
For assay [3], the system named is Plasmodium vinckei petteri. Kind of assay: Antimalarial activity against Plasmodium vinckei petteri infected intraperitoneally dosed Swiss Albino mice (Mus musculus). It is filed as functional. An outline of the steps:
(§2)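 Four-day suppressive test: groups of five female Swiss albino mice infected i.p. on day 0 with 2 × 10^7 parasitized red cells, then dosed once daily for 4 days (i.p., p.o. or s.c.; DMSO vehicle, chloroquine in 0.9% NaCl). Parasitemia read on day 4 vs untreated controls; ED50/ED90 as % growth inhibition; CD50/CD90 = cure (no parasites at 60 days).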

The test system of assay [4] is Plasmodium falciparum. Description: Antimalarial activity against chloroquine-resistant Plasmodium falciparum W2 asexual […]. It is filed as functional, organism-based.
The subject of assay [5] is Plasmodium falciparum. Description: Antimalarial activity against chloroquine-resistant Plasmodium falciparum W2 gametocytes (stage 2 & 3). The format is functional, organism-based. An outline of the steps:
(§3)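 W2 gametocyte cultures treated with 50 mM N-acetyl-D-glucosamine for 3 or 5 days to remove asexual forms. Young (7-day) or old (13-day) cultures exposed to drug dilutions for 48 h. Giemsa thin films made and gametocytes counted per 6,000–10,000 erythrocytes. Mean of three independent experiments.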

The test system of assay [6] is Plasmodium falciparum. Description: Antimalarial activity against chloroquine-resistant Plasmodium falciparum W2 gametocytes (stage 4 & 5). It is filed as functional, organism-based. An outline of the steps:
as §3

The subject of assay [7] is Plasmodium vinckei petteri. Description: Antimalarial activity against Plasmodium vinckei petteri infected subcutaneously dosed Swiss Albino mice (Mus musculus). It is filed as functional. In a few lines: as §2
For assay [8], the system named is Plasmodium vinckei petteri. Kind of assay: Antimalarial activity against Plasmodium vinckei petteri infected orally dosed Swiss Albino mice (Mus musculus). It is filed as functional. In a few lines:
as §2

The test system of assay [9] is Plasmodium falciparum. Kind of assay: Antimalarial activity against chloroquine-sensitive Plasmodium falciparum F32. It is filed as functional, organism-based. In a few lines:
as §1

For `CC(C)C1=C[C@H]2OC3(CCC(NCCNc4ccnc5cc(Cl)ccc45)CC3)OO[C@@]2(C)CC1` (stereo in doubt; form 4), the IC50 (usually the midpoint of a concentration-inhibition curve) was 19 nM in the assay with Plasmodium falciparum [1] and 43 nM with Plasmodium falciparum [2].
Turning to `CC(C)C1=C[C@H]2OC3(CCC(NCCNc4ccnc5cc(Cl)ccc45)CC3)OO[C@@]2(C)CC1.O=C(O)CC(O)(CC(=O)O)C(=O)O` (stereo in doubt; form 10), in assay [3], the CD50 was 7 mg/kg/day, the ED50 (usually the midpoint of the dose-response relation) is 7 mg/kg/day and the ED90 amounted to 2.5 mg/kg/day.
For `CO[C@H]1O[C@@H]2O[C@@]3(C)CC[C@H]4[C@H](C)CC[C@@H]([C@H]1C)[C@@]24OO3`, in [3] (Plasmodium vinckei, ip, read-out: ED50), the ED50 is 0.3 mg/kg/day. The ED90 in assay [3] (Plasmodium vinckei, ip, read-out: ED90) stood at 0.7 mg/kg/day.
Turning to `COc1cc(NC(C)CCCNC2CCC3(CC2)OO[C@@]2(C)CCC(C(C)C)=C[C@H]2O3)c2ncccc2c1` (some centres not stated), the half-maximal inhibitory concentration (IC50) with Plasmodium falciparum [4] worked out at 43 nM; in the assay with Plasmodium falciparum [5], 57 nM; with Plasmodium falciparum [6], 46 nM.
For `C[C@H]1[C@H](OC(=O)CCC(=O)O)O[C@@H]2O[C@@]3(C)CC[C@H]4[C@H](C)CC[C@@H]1[C@@]24OO3` [ARTESUNATE], the IC50 was 1.6 nM in the assay on Plasmodium falciparum [1] (Plasmodium falciparum, FcM29); 6 nM in the assay on Plasmodium falciparum [4]; 72 nM with Plasmodium falciparum [5]; 108 nM in the assay with Plasmodium falciparum [6]. Moreover, the CD50 in assay [7] is on record as 2.5 mg/kg/day; in assay [8], 19 mg/kg/day. Also, the CD90 in [7] is 7.5 mg/kg/day; in assay [8] it was 28 mg/kg/day. Also, the median effective dose (ED50) in assay [7] (Plasmodium vinckei, sc) came to 0.3 mg/kg/day; in assay [8] (Plasmodium vinckei, po), 2.5 mg/kg/day. Further, the ED90 in [7] (Plasmodium vinckei, sc) was 0.8 mg/kg/day; in [8] (Plasmodium vinckei, po) it was 8 mg/kg/day.
On to `O=C1C(O)=C([C@H]2CC[C@H](c3ccc(Cl)cc3)CC2)C(=O)c2ccccc21` [ATOVAQUONE], for which the 50% inhibitory concentration (IC50) in the assay on Plasmodium falciparum [4] is 4.6 nM; with Plasmodium falciparum [5] it was 24000 nM; in the assay on Plasmodium falciparum [6] it was 50400 nM.
`CC(C)C1=C[C@H]2OC3(CCC(NCCNc4ccnc5cc(Cl)ccc45)CC3)OO[C@@]2(C)CC1` (stereo in doubt; form 3): the IC50 in the assay with Plasmodium falciparum [1] was found to be 23 nM; in the assay on Plasmodium falciparum [2], 47 nM.
`COc1cc(NC(C)CCCN)c2ncccc2c1` (configuration not stated) [PRIMAQUINE]: the IC50 in the assay with Plasmodium falciparum [4] is 1320 nM; in the assay with Plasmodium falciparum [5], 4580 nM; in the assay with Plasmodium falciparum [6], 1540 nM.
As to `CC(C)C1=C[C@H]2OC3(CCC(NCCNc4ccnc5cc(Cl)ccc45)CC3)OO[C@@]2(C)CC1` (stereo in doubt; form 1), the values for the IC50 with Plasmodium falciparum [1] and with Plasmodium falciparum [2] were 29 nM and 49 nM, respectively.
On to `CC(C)C1=C[C@H]2OC3(CCC(NCCNc4ccnc5cc(Cl)ccc45)CC3)OO[C@@]2(C)CC1` (stereo in doubt; form 8) [TRIOXAQUINE 3], for which the IC50 was determined as 12 nM with Plasmodium falciparum [1], 11 nM with Plasmodium falciparum [9] and 8 nM with Plasmodium falciparum [2].
In [3], `CC(C)C1=C[C@H]2OC3(CCC(NCCNc4ccnc5cc(Cl)ccc45)CC3)OO[C@@]2(C)CC1.O=C(O)CC(O)(CC(=O)O)C(=O)O` (stereo in doubt; form 9) displayed an ED50 of 3 mg/kg/day and an ED90 of 8 mg/kg/day.
On to `CC(C)C1=C[C@H]2OC3(CCC(NCCNc4ccnc5cc(Cl)ccc45)CC3)OO[C@@]2(C)CC1` (stereo in doubt; form 2), for which the IC50 turned out to be 32 nM with Plasmodium falciparum [1] and 48 nM in the assay on Plasmodium falciparum [2].
Turning to `CC(C)C1=C[C@H]2OC3(CCC(NCCNc4ccnc5cc(Cl)ccc45)CC3)OO[C@@]2(C)CC1` (stereo in doubt; form 7) [TRIOXAQUINE 3], the IC50 in the assay on Plasmodium falciparum [1], in the assay on Plasmodium falciparum [9] and in the assay on Plasmodium falciparum [2] was 7 nM each time.
